# The list is not random: actives were taken first. Their share in the collection is about 3.2%.
# Mcl-1 Bim block: human Bim-Mcl-1 interaction inhibition; 190,000 tested, 0.1% active; Q07820; Bead-based flow cytometry, Bim peptide-Mcl-1 binding; inhibition, % at 10 µM; in the data active = inhibition above about 40%
# Target sequence (Q07820 whole entry, looked up): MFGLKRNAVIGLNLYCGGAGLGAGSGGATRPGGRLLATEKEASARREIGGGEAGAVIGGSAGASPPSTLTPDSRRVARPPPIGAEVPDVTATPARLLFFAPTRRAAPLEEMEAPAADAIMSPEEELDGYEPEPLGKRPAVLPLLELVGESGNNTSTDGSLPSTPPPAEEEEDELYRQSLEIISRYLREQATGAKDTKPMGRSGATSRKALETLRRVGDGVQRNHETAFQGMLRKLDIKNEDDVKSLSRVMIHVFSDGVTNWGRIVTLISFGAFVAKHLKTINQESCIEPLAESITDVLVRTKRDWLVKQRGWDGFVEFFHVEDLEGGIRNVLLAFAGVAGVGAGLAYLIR
# Biofilm kill mix: mixture kills Candida albicans biofilm cells; C. albicans biofilm persisters + clotrimazole, fluorescence viability; primary screen in compound mixtures of four per well; inhibition, % at 7.6 µM; 120,000 tested, 0.02% active; AID 1242;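 active = inhibition above 30.3% in the primary screen of four-compound pools, then above 30% when the compound was retested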;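 note: compounds exposed to preformed 24 h biofilms for 48 h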
#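 Test system: C. albicans CAF4-2 wild-type biofilms; buffer or medium: RPMI/MOPS medium, pH 7.0; schedule: 24 h biofilm formation, then 48 h compound exposure, 37 °C; detection: Alamar Blue fluorescence; measure: percent inhibition of biofilm viability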
# 14-3-3 Bad PPI: disrupts binding of bovine 14-3-3 zeta to phospho-Bad peptide; P63103; TR-FRET 14-3-3zeta/Dy647-pBad peptide displacement, 1 h; inhibition, % at 21.7 µM; 220,000 tested, 0.71% active; AID 781;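 active = inhibition above about 70%, limit read from the data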
# Target sequence (P63103 whole entry, looked up): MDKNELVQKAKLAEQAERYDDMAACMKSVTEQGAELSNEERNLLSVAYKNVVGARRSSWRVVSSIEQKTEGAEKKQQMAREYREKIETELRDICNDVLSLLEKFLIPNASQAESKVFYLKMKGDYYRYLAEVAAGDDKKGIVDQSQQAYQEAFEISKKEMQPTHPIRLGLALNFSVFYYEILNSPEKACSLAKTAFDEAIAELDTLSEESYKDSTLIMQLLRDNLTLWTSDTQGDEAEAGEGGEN
# Hck Nef HTS: human Hck-Nef kinase inhibition. P08631. Recombinant Hck-YEEI plus Nef, Z-Lyte FRET kinase assay. inhibition, % at 20 µM. 220,000 tested, 0.68% active. AID 463187;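 active = Hck-Nef kinase inhibition above about 50%, limit read from the data; inactive = inhibition below that limit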
# Mcl1 Noxa PPI: Mcl-1/Noxa interaction inhibition; 220,000 tested, 1.5% active; TR-FRET Mcl-1/Noxa peptide binding, 2 h; Q07820; AID 1022; inhibition, % at 21.7 µM;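 active = compounds that cut the protein-peptide binding signal by more than 50% relative to plate controls in a single-dose test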;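 note: His-tagged Mcl-1 with rhodamine Noxa BH3 peptide and terbium anti-His antibody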
# Mcl1-Bid inh: disrupts binding of human Mcl-1 to Bid peptide. TR-FRET Mcl-1/Bid-Dy647 peptide binding, 1536-well. Q07820. 220,000 tested, 0.97% active. inhibition, % at 21.7 µM. AID 1021;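 active = compounds that cut the binding signal by more than half at the single screening dose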;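 note: His-tagged Mcl-1 with europium anti-His antibody binding Bid BH3 peptide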
# A number is an active result; - = inactive; . = no result given; [ ] = another dose, or the depositor's remark.
SMILES,Mcl-1 Bim block,Biofilm kill mix,14-3-3 Bad PPI,Hck Nef HTS,Mcl1 Noxa PPI,Mcl1-Bid inh
CC(C)(C)CC(C)(C)NC(=S)NC1CCN(Cc2ccccc2)CC1,-,-,-,-,-,92
CCc1c(O)nc(SCC(=O)Nc2ccccc2C)[nH]c1=O,-,.,-,-,-,-
O=C(CSc1nnc(COc2ccc3c(c2)CCCC3)o1)Nc1ccc(F)cc1,-,.,87.3,-,-,-
CCn1c2ccccc2c2cc(NC(C)=O)ccc21,-,.,-,-,-,-
Nc1nc(Cl)nc2c1ncn2[C@@H]1O[C@H](CO)[C@@H](O)[C@H]1O,-,-,-,-,-,-
CC(=O)NC(=O)COC(=O)c1ccc2ncsc2c1,-,-,-,-,-,-
COc1ccc(NC(=O)/C(C#N)=C\c2ccc(N3CCOCC3)o2)cc1,-,-,-,-,-,-
OCC1CCCN(c2ncnc3scc(-c4ccccc4)c23)C1 (stereo not drawn),-,-,-,-,-,-
COc1nsnc1NS(=O)(=O)c1ccc(NC(=S)NC(=O)c2cccnc2)cc1,-,-,-,-,-,-
O=C(c1ccc2ccccc2c1)N1CCN(c2ccc([N+](=O)[O-])c(N3CCOCC3)c2)CC1,-,.,-,-,-,-
CCCCc1cc(=O)oc2cc(C)c(CN3CCCC3)c(O)c12,-,.,-,-,-,-
O=C(Cn1c(=O)oc2ccccc21)NC(=O)NCc1ccccc1,-,.,-,-,-,-
CCOC(=O)C1CCCCN1Cc1cccc(F)c1 (stereo not drawn),-,.,71,-,-,-
COc1ccc(S(=O)(=O)N(C)C)cc1NC(=O)COC(=O)c1nc2nccc(C)n2n1,.,-,-,-,-,-
CCN(CC)CCOc1ccc(/C(=C(/Cl)c2ccccc2)c2ccccc2)cc1,-,-,78,-,-,-
O=c1c2cc(Br)cc(Br)c2oc2nc3n(c(=O)c12)CCCS3,-,.,-,-,-,-
COC(=O)C(C)(C(=O)OC)c1ccc(C(F)(F)F)cc1[N+](=O)[O-],-,-,-,-,-,-
O=C(Nc1ccc(-c2nc3cc(NC(=O)c4cccs4)ccc3o2)cc1)c1cccs1,-,.,74[fluorescence artefact?],-,-,-
COc1ccc(-c2nn(-c3ccccc3)cc2/C=N/Nc2ccc(S(N)(=O)=O)cc2[N+](=O)[O-])cc1OC,-,-,-,-,51,-
CCOC(=O)Cc1csc(NC(=O)CCCC(=O)O)n1,.,-,-,-,-,-
N#Cc1ccsc1NC(=O)c1ccc(Cl)c([N+](=O)[O-])c1,.,-,-,-,-,-
COc1ccc(-n2nc(C(=O)NCC(=O)Nc3ccccn3)c3ccccc3c2=O)cc1Cl,-,.,72,-,-,-
Cc1cc(NC(=O)CSc2nnc(NC(=O)C3CC(=O)N(c4ccccc4)C3)s2)no1 (stereo not drawn),-,-,-,-,-,50.5
CCCC(c1nnnn1CCOC)N1CCN(C(=O)c2ccco2)CC1 (stereo not drawn),-,.,81.2,-,-,-
Cc1nc(N)c(Cc2ccccc2F)c(N)n1,-,-,-,-,-,-
SMILES,Mcl-1 Bim block,Biofilm kill mix,14-3-3 Bad PPI,Hck Nef HTS,Mcl1 Noxa PPI,Mcl1-Bid inh
O=C1[C@@H]2C(c3cccnc3)=NO[C@@H]2C(=O)N1c1ccc2ccccc2c1,.,-,-,-,-,-
CCOc1ccc(-n2c(SCC(=O)Nc3ccc(Br)cc3)nc3n[nH]c(C)c3c2=N)cc1,-,-,-,-,51,58
COc1cc(NS(=O)(=O)c2ccc(NC(=S)NC(=O)c3sc4cc(F)ccc4c3Cl)cc2)nc(OC)n1,-,-,-,-,88,-
CCOc1ccc2nc(Cl)c(C3CC(c4ccco4)=NN3S(=O)(=O)c3ccccc3)cc2c1 (stereo not drawn),-,-,-,59.1,-,-
COc1ccc(F)c(CN2CCC(N3CCC(C(=O)N4CCOCC4)CC3)CC2)c1,-,-,-,-,-,-
CC(C)CC(c1nnnn1Cc1ccccc1)N1CCN(C(=O)c2ccco2)CC1 (stereo not drawn),-,.,85.6,-,-,-
O=C(Cn1c(=O)n(-c2ccccc2)c(=O)c2sccc21)N1CCCC1,-,.,-,-,105,-
COCCn1nnnc1C(C(C)C)N1CCN(C(=O)c2ccco2)CC1 (stereo not drawn),-,.,-,-,-,-
Cc1ccccc1NC(=O)CSc1nc2ccccc2c2nc(CCn3cncc3C)nn12,-,-,-,-,-,-
O=[N+]([O-])c1ccc(NC(=S)NCCc2ccccc2)cc1,-,-,-,-,-,-
Cc1nn(Cc2nnc(SCC(=O)Nc3ccc(Cl)cc3)n2C)c(C)c1[N+](=O)[O-],.,-,-,-,-,-
COc1ccc(-c2noc(CCC(=O)NCCCN3CCC(Cc4ccccc4)CC3)n2)cc1,-,.,-,-,-,-
O=C(/C=C/c1ccc(Cl)cc1Cl)c1ccc[nH]1,-,-,-,-,-,-
Cc1ccc(/C(O)=C2\C(=O)C(=O)N(Cc3cccnc3)C2c2ccccc2[N+](=O)[O-])cc1 (stereo not drawn),-,-,-,-,-,-
COc1cc2c(cc1OC)C(c1ccccc1O)N(C1CC(=O)N(c3ccccc3)C1=O)CC2 (stereo not drawn),-,.,74,-,-,-
O=S(=O)(c1ccc2nc(-c3ccco3)c(-c3ccco3)nc2c1)N1CCOCC1,-,.,-,-,90,-
COc1ccc(N)c2c1OCCC2=O,-,-,-,-,57.1,-
CC(NC(=O)c1ccc(F)cc1)c1ccc(F)cc1 (stereo not drawn),-,-,-,-,-,-
Cc1ccc(Nc2nnc(C3C(=O)N(C)C4(C)CC3c3cc(Br)ccc3O4)s2)cc1 (stereo not drawn),-,-,-,-,-,-
N=c1c(C(=O)NCc2ccco2)cc2c(=O)n3ccccc3nc2n1Cc1ccc(Cl)cc1,-,.,.,-,.,.
Cc1ccc(-c2nnn3c2nc(Cl)c2ccccc23)cc1,-,-,90.6,-,-,-
COc1ccc(N2CCC(CNC(=O)Nc3ccccc3)C2)cc1 (stereo not drawn),-,.,-,-,82,-
O=C(CSCc1ccccc1)NCCCN1CCOCC1,-,-,-,-,-,98
CC1(c2ccccc2)CC(C)(C)N2C(=O)C3(C(C#N)=C(N)Oc4cc(O)ccc43)c3cccc1c32 (stereo not drawn),-,.,-,-,-,61
O=C(c1cccc([N+](=O)[O-])c1)c1ccc2c(c1)C(=O)N(c1c[nH]c(=O)[nH]c1=O)C2=O,-,-,-,-,-,-
Oc1[nH]c2ccccc2c1/C=N/N1CCCCC1,-,.,-,-,-,93
O=C(Cn1cnc2c(oc3ccccc32)c1=O)NCCc1ccccc1,.,.,.,-,.,.
CN(C)c1ccc(NC(=O)c2cccc(C(=O)Nc3ccc(N(C)C)cc3)n2)cc1,-,-,-,-,85.7,-
CCc1cc(=O)oc2cc(C)c(CN3CCCC(C)C3)c(O)c12 (stereo not drawn),-,.,-,-,52,93
